For 40 molecules, Ki, Activity and Index results are on record in ChEMBL document CHEMBL1142767, “2-(2-Furanyl)-7-phenyl[1,2,4]triazolo[1,5-c]pyrimidin-5-amine analogs: highly potent, orally active, adenosine A2A antagonists. Part 1” (Bioorg Med Chem Lett, 2005).

Active and inactive are the calls of the source.

Assay [1] deals with Adenosine receptor A2a (Rattus norvegicus, UniProt P30543). The assay can be described thus: In vitro ability to displace [3H]SCH-58261 from A2A adenosine receptor in Rat.
Adenosine receptor A2a, sequence (P30543 whole entry): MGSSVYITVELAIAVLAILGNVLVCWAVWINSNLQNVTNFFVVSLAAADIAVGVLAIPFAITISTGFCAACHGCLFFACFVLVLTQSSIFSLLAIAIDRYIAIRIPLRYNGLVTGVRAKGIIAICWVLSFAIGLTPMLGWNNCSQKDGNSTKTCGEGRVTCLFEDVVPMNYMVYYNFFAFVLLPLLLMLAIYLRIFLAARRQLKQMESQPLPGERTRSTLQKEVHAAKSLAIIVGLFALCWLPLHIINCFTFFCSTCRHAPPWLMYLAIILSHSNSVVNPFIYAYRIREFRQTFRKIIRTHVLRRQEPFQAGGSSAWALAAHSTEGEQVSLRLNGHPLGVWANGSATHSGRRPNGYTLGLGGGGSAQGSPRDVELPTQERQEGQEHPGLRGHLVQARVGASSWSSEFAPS
Assay [2] deals with Rattus norvegicus. The assay can be described thus: Anti-cataleptic activity in Rat at oral dose of 3 mg/kg retested at 1 and 4 hr after administration; Activity Not Traced. The arrangement: dose 3 mg/kg. The class given is functional, organism-based. In outline: (§1)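 Male CD rats, 200-240 g, housed 4 per cage on a 12-h light/dark cycle. Catalepsy was induced with haloperidol 1 mg/kg s.c. After 30 min, each rat was placed facing upward on a wire screen inclined at 60°, and time to move one limb was recorded (cut-off 120 s). Rats immobile >75 s received test compound orally and were retested at 1 and 4 h.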

Assay [3] addresses Adenosine receptors; A1 & A2a (Rattus norvegicus) (UniProt P25099+P30543).
Assay [4] has as its system Rattus norvegicus. Description: Anti-cataleptic activity in Rat at oral dose of 3 mg/kg retested at 1 hr after administration. The class given is functional. The procedure, abridged: as §1
Assay [5] relates to Rattus norvegicus. The assay can be described thus: Anti-cataleptic activity in Rat at oral dose of 3 mg/kg retested at 4 hr after administration. The format is functional. The procedure, abridged: as §1

Adenosine receptors; A1 & A2a (Rattus norvegicus), sequence (P25099 whole entry, looked up): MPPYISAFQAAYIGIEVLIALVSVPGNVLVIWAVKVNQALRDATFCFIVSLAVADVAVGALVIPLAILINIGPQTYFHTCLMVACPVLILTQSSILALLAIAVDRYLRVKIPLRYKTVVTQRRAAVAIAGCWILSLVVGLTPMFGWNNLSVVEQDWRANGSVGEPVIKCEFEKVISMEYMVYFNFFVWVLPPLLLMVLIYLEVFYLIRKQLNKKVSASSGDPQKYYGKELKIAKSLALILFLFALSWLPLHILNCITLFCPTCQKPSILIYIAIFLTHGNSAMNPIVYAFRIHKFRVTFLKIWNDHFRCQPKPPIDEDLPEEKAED
Adenosine receptors; A1 & A2a (Rattus norvegicus), sequence (P30543 whole entry, looked up): as the sequence (P30543 whole entry) above

One may read the Ki as the equilibrium dissociation constant of an inhibitor or competing ligand from its target. A high value points to weaker binding. Molecule `COCCOc1ccc(N2CCN(Cc3cccc(-c4cc5nc(-c6ccco6)nn5c(N)n4)c3)CC2)c(C#N)c1` returned a Ki in assay [1] of 3.6 nM. The outcome in assay [2] was inactive. The Index in assay [3] amounted to 85.
As to `COc1cccc(-c2cc3nc(-c4ccco4)nn3c(N)n2)c1`, the Ki in assay [1] was found to be 5 nM. Further, the Index in assay [3] was found to be 20.
As for `Nc1nc(-c2cccc(CN3CCC(c4ccc(F)cc4)CC3)c2)cc2nc(-c3ccco3)nn12`, the Activity in assay [4] and in assay [5] was 20 in each case. For the same molecule, in assay [1], the affinity corresponds to a Ki of 7.4 nM. This molecule also came in with an Index in assay [3] of 115.
In assay [1], `CC(C)c1ccc(-c2cc3nc(-c4ccco4)nn3c(N)n2)cc1` had a Ki of 4.7 nM. In addition, the Index in assay [3] turned out to be 31.
Take `COCCOc1ccc(N2CCN(Cc3cccc(-c4cc5nc(-c6ccco6)nn5c(N)n4)c3)CC2)c(Cl)c1`: the Activity in assay [4] was 12; in assay [5], 15. For the same molecule, affinity in assay [1] was put at a Ki of 2.9 nM. This molecule also showed an Index in assay [3] of 204.
In assay [1], `Cc1ccccc1-c1cc2nc(-c3ccco3)nn2c(N)n1` came in with a Ki of 22 nM. Further, in assay [3], the Index was 12.
In assay [1], `Nc1nc(-c2cccc(CN3CCC(c4ccccc4)CC3)c2)cc2nc(-c3ccco3)nn12` yielded an inhibition constant (Ki) of 4.6 nM. In addition, the outcome in assay [2] was inactive. Moreover, the Index in assay [3] is 69.
Regarding `Nc1nc(-c2cccc(CO)c2)cc2nc(-c3ccco3)nn12`, the affinity in assay [1], expressed as Ki, was 2.8 nM. The molecule also registered an Index in assay [3] of 135.
Taken in the same sequence, the figures for `COc1ccc(OC)c(-c2cc3nc(-c4ccco4)nn3c(N)n2)c1` were 4.5 nM and 65.
The matching figures for `COc1cccc(OC)c1-c1cc2nc(-c3ccco3)nn2c(N)n1`: 1700 nM and 1.
`COc1cccc(-c2cc3nc(-c4ccco4)nn3c(N)n2)c1OC` returned a Ki in assay [1] of 21.7 nM. The same molecule gave an Index in assay [3] of 27.
On to `COCCOc1cccc(N2CCN(Cc3cccc(-c4cc5nc(-c6ccco6)nn5c(N)n4)c3)CC2)c1`, for which the Activity is recorded as 29 in assay [4] and 53 in assay [5]. The molecule also yielded a Ki in assay [1] of 4 nM. For the same molecule, the Index in assay [3] amounted to 115.
Consider `COCCOc1ccc(N2CCN(Cc3cccc(-c4cc5nc(-c6ccco6)nn5c(N)n4)c3)CC2)cc1`, for which the Activity is recorded as 40 in assay [4] and 65 in assay [5]. This molecule also gave a Ki in assay [1] of 2.8 nM. The Index in assay [3] was 601.
In turn, `Nc1nc(-c2cccnc2)cc2nc(-c3ccco3)nn12` registered a Ki in assay [1] of 6.6 nM. The molecule further registered an Index in assay [3] of 65.
The matching figures for `COc1ccccc1-c1cc2nc(-c3ccco3)nn2c(N)n1`: 4.3 nM and 27.
For the molecule `COCCOc1c(F)cc(N2CCN(Cc3cccc(-c4cc5nc(-c6ccco6)nn5c(N)n4)c3)CC2)cc1F`, the results for the Activity in assay [4] and in assay [5] were 28 and 47, respectively. In addition, in assay [1], the affinity corresponds to a Ki of 2.2 nM. The molecule also came in with an Index in assay [3] of 338.
Consider `COc1ccc(-c2cc3nc(-c4ccco4)nn3c(N)n2)cc1OC`, for which affinity in assay [1] was put at a Ki of 7.3 nM. The Index in assay [3] worked out at 64.
`COc1ccc(-c2cc3nc(-c4ccco4)nn3c(N)n2)c(OC)c1OC`: the Ki in assay [1] was 4.5 nM. The molecule further yielded an Index in assay [3] of 17.
Taken in the same sequence, the figures for `Cc1cccc(-c2cc3nc(-c4ccco4)nn3c(N)n2)c1` were 3.7 nM and 13.
The molecule `Nc1nc(-c2cccc(CN3CCN(c4ccc(Cl)c(Cl)c4)CC3)c2)cc2nc(-c3ccco3)nn12` gave a Ki in assay [1] of 10.5 nM. The result in assay [2] was inactive. This molecule yielded an Index in assay [3] of 3.
The molecule `Cc1ccc(-c2cc3nc(-c4ccco4)nn3c(N)n2)cc1` showed a Ki in assay [1] of 8.4 nM. Further, in assay [3], the Index was 19.
Taken in the same sequence, the figures for `COc1cc(-c2cc3nc(-c4ccco4)nn3c(N)n2)cc(OC)c1OC` were 4.5 nM and 69.
In the case of `COCCOc1ccc(N2CCN(Cc3cccc(-c4cc5nc(-c6ccco6)nn5c(N)n4)c3)CC2)c(C)c1`, the Ki in assay [1] amounted to 2.7 nM. Further, the outcome in assay [2] was inactive. Further, the Index in assay [3] was found to be 72.
For the molecule `Nc1nc(-c2cccc(-c3ccccc3)c2)cc2nc(-c3ccco3)nn12`, the affinity in assay [1], expressed as Ki, was 5.5 nM. Also, the Index in assay [3] was 82.
Taken in the same sequence, the figures for `COc1ccc(-c2cc3nc(-c4ccco4)nn3c(N)n2)cc1` were 7.3 nM and 103.
In assay [1], `Nc1cccc(-c2cc3nc(-c4ccco4)nn3c(N)n2)c1` showed a Ki of 5 nM. In assay [3], this molecule showed an Index of 11.
The molecule `N#Cc1cccc(-c2cc3nc(-c4ccco4)nn3c(N)n2)c1` yielded a Ki in assay [1] of 5.4 nM. Also, the Index in assay [3] came to 14.
The matching figures for `Nc1nc(-c2ccccn2)cc2nc(-c3ccco3)nn12`: 1.4 nM and 34.
The matching figures for `Nc1nc(-c2cccs2)cc2nc(-c3ccco3)nn12`: 4.4 nM and 15.
Take `COCCOc1ccc(C2CCN(Cc3cccc(-c4cc5nc(-c6ccco6)nn5c(N)n4)c3)CC2)cc1`: the Activity in assay [4] and in assay [5] was 0 throughout. The molecule further displayed a Ki in assay [1] of 8.9 nM. In addition, in assay [3], the Index was determined as 202.
Consider `COc1ccc(-c2cc3nc(-c4ccco4)nn3c(N)n2)c(OC)c1`, for which the Ki in assay [1] turned out to be 2.9 nM. Further, in assay [3], the Index amounted to 98.
For the molecule `Nc1nc(-c2cccc(CN3CCN(c4ccccc4)CC3)c2)cc2nc(-c3ccco3)nn12`, the Ki in assay [1] was 4.6 nM. Besides, the result in assay [2] was inactive. In addition, the Index in assay [3] came out at 69.
As to `Nc1nc(-c2cccc(CN3CCN(c4nccs4)CC3)c2)cc2nc(-c3ccco3)nn12`, the Activity in assay [4] amounted to 20; in assay [5], 10. This molecule also returned a Ki in assay [1] of 2.4 nM. The molecule further registered an Index in assay [3] of 192.
Consider `COCCOc1cc(F)c(N2CCN(Cc3cccc(-c4cc5nc(-c6ccco6)nn5c(N)n4)c3)CC2)c(F)c1`, for which the Ki in assay [1] stood at 6.4 nM. Also, in assay [2], the outcome was inactive. Besides, the Index in assay [3] was determined as 71.
As for `Nc1nc(-c2ccccc2)cc2nc(-c3ccco3)nn12`, the Ki in assay [1] came to 7 nM. The molecule further displayed an Index in assay [3] of 3.
Turning to `Nc1nc(-c2ccncc2)cc2nc(-c3ccco3)nn12`, the Ki in assay [1] was 1.9 nM. Further, the Index in assay [3] was 66.
`CN(CCc1ccccc1)Cc1cccc(-c2cc3nc(-c4ccco4)nn3c(N)n2)c1` came in with a Ki in assay [1] of 3.6 nM. In assay [2], the result was inactive. Further, the Index in assay [3] is 135.
As for `COCCOc1ccc(N2CCN(Cc3cccc(-c4cc5nc(-c6ccco6)nn5c(N)n4)c3)CC2)c(F)c1`, the Activity in assay [4] came to 20; in assay [5] it was 0. The molecule further yielded an inhibition constant (Ki) in assay [1] of 2.7 nM. In addition, the Index in assay [3] stood at 642.
Taken in the same sequence, the figures for `COCCOc1ccc(N2CCN(Cc3cccc(-c4cc5nc(-c6ccco6)nn5c(N)n4)c3)CC2)cc1OC` were 33, 39, 3.3 nM and 134.
Taken in the same sequence, the figures for `COCCOc1ccc(N2CCN(Cc3cccc(-c4cc5nc(-c6ccco6)nn5c(N)n4)c3)CC2)cc1C#N` were 14, 9, 1.1 nM and 314.
